Screens from PubChem BioAssay.
An excerpt weighted towards active compounds, which were near 3.8% of everything screened.
MrgX1 antagonist: human MrgX1 receptor antagonism, primary screen; Q96LB2; MRGX1-HEK293 calcium flux, Fluo-4, BAM8-22 antagonism; hits give low values; B-score at 10 µM; actives 1.3% (n = 310,000); AID 588676;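 active = calcium-response B-score plate-corrected more than 3 library SD below zero, starting fluorescence within 5 deviations, no agonist response on first addition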;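 note: peak minus trough fluorescence over baseline after final BAM8-22 challenge near maximal dose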
Target sequence (Q96LB2 whole entry, looked up): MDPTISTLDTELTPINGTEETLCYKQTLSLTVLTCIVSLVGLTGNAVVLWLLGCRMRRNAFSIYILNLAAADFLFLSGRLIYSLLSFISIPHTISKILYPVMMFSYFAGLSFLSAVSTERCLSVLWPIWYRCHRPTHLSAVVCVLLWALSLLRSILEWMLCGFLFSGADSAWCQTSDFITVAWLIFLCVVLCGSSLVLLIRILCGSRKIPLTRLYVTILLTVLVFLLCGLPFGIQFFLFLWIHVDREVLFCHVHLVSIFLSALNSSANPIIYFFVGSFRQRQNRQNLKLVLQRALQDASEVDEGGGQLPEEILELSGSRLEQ
MrgX1 agonist: agonists of human MrgX1 receptor; Q96LB2; MrgX1-HEK293 cells, Fluo-4 calcium fluorescence, agonist mode; hits give high values; B-score at 10 µM; actives 0.44% (n = 310,000); AID 588627;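 active = calcium response B-score plate-corrected fluorescence ratio at least 3 library SD, with starting fluorescence B-score inside 5 SD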
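Test system: Stable human MrgX1 HEK293 cell line | Schedule: Overnight plating before 1 h dye loading | Read-out basis: Baseline-normalised fluorescence change ratio, B-scored | Detection: Kinetic calcium dye fluorescence, Fluo-4 NW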
Hep lipid drop: modulators of hepatic lipid droplet formation. actives 0.4% (n = 240,000). inhibition, % at 6.5 µM. AML12 mouse hepatocytes, oleate lipid droplets, BODIPY imaging. AID 1656;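 active = lipid droplet intensity inhibited by at least 50%, with more than 500 cells counted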
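Assay system: AML12 hepatocytes (mouse) / Also added: 100 µM oleic acid challenge / Times: overnight treatment with compound plus oleate / Detection: high-content imaging of BODIPY-stained droplets and DAPI nuclei / Evaluation: % inhibition of lipid droplet signal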
RGS4 block: human RGS4 inhibition; HEK293 M3R/RGS4 inducible, Fluo-4 calcium flux; hits give high values; triggered by carbachol at its EC20; AID 463165; actives 0.45% (n = 310,000); B-score at 10 µM; P49798;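 active = B-score, a plate-corrected calcium signal, over three deviations above library mean, with baseline fluorescence within five deviations of library mean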;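 note: RGS4 expression induced by doxycycline in cells with stable M3 receptor; B-score is computed from the integrated fluorescence ratio over baseline after carbachol; higher B-score means a larger calcium signal and so more RGS4 inhibition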
Target sequence (P49798 whole entry, looked up): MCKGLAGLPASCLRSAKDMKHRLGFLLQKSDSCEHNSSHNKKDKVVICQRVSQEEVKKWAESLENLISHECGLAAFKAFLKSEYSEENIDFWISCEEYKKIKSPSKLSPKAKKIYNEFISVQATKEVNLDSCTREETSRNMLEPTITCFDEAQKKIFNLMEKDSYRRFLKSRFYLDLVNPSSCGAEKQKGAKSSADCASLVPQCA
RGS4 act: potentiators or activators of RGS4. HEK293 M3R/inducible RGS4, carbachol calcium flux Fluo4; hits give low values. actives 0.92% (n = 310,000). B-score at 10 µM;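 active = B-score of the integrated calcium signal more than 4 SD below the library mean, with starting fluorescence not abnormally high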;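 note: negative B-score means reduced calcium response which marks RGS4 activation or potentiation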
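System – HEK293 FlpIn-TREx cells, stable M3R, doxycycline-inducible RGS4 · Reagent – ECmax carbachol challenge · Times – compound preincubation 20 min at room temperature before agonist · Technique – Fluo4 fluorescence kinetic imaging of calcium · Measure – B score of integrated Fluo4 ratio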
MrgX1 PAM: human MrgX1 positive allosteric modulation, primary screen. MrgX1-HEK293, Fluo-4 calcium flux, FDSS; hits give high values. B-score at 10 µM. actives 0.63% (n = 310,000). AID 588675;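 active = plate-corrected calcium response at least 3 library SD above typical, normal starting fluorescence, not activating the receptor alone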;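 note: compound read alongside a low EC10 to EC30 dose of BAM8-22 agonist; peak minus trough fluorescence over baseline measured at the second addition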
MrgX1 ag reconf: human MrgX1 agonism, re-confirmation screen; activation, % at 10 µM; MrgX1-HEK293, Fluo-4 calcium fluorescence, FDSS; shares compounds with MrgX1 agonist; actives 78% (n = 600);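 active = calcium signal rise, corrected for plate position, at least 3 library SD high, with starting brightness within 5 such deviations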
HEK293 Ca flux: counter-screen for MrgX1 antagonists: effect in parental HEK293 cells | shares compounds with MrgX1 antagonist | Fluo-4 calcium fluorescence, FDSS | fluorescence ratio F(max-min)/F0 at 10 µM | actives 2% (n = 4,000);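 active = duplicate-averaged calcium fluorescence ratio at least three times the standard deviation of buffer wells, a nonspecific response in parental cells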
HEK293 Ca counter: counter-screen for MrgX1 allosteric activators: effect in parental HEK293 cells; shares compounds with MrgX1 antagonist; parental HEK293 calcium flux, Fluo-4 fluorescence ratio; hits give high values; fluorescence ratio F(max-min)/F0 at 10 µM; actives 0.4% (n = 4,000); AID 624114;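 active = calcium fluorescence ratio, averaged over duplicates, at least 3 SD of the buffer-well ratio, meaning a nonspecific response in receptor-free cells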;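 note: untransfected parental HEK293 lacking MrgX1 used as counterscreen for MrgX1 allosteric activators; fluorescence change taken during the second addition on a kinetic imager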
HEK293 Ca cntr2: counter-screen for MrgX1 activators: effect in parental HEK293 cells. shares compounds with MrgX1 antagonist. Fluo-4 calcium fluorescence (FDSS); hits give high values. fluorescence ratio F(max-min)/F0 at 10 µM. actives 8.7% (n = 4,000);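 active = calcium fluorescence ratio at least three times the spread of buffer wells, meaning a non-specific response in parental cells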
Numbers without * were called inactive; i = inactive; . = not tested or not shown.

SMILES	MrgX1 antagonist	MrgX1 agonist	Hep lipid drop	RGS4 block	RGS4 act	MrgX1 PAM	MrgX1 ag reconf	HEK293 Ca flux	HEK293 Ca counter	HEK293 Ca cntr2
CSc1nnc(C)c(/C=C/Nc2ccc(F)cc2)n1	i	29.7*	.	i	i	i	152.1%*	i	i	i
CC(=O)C(C)n1c(CN(C)Cc2ccccc2)nc2c1c(=O)n(C)c(=O)n2C (stereo not drawn)	i	i	.	i	i	i	.	.	.	.
C[C@H](Nc1ncnc2sc3c(c12)CCC3)C(=O)O	i	i	.	i	i	i	.	.	.	.
O=C(Nc1ccccc1Cl)NC1(C(=O)N2CCCCC2)CCCCC1	i	i	20.9	i	i	i	.	.	.	.
O=C(c1ccc([N+](=O)[O-])cc1)N(Cc1ccc(Br)cc1)N1C(=O)CCCC1=O	i	70.7*	-0.8	i	i	i	521.4%*	i	i	95.8*
Cc1cc(N2CCOCC2)nc(NCc2ccccc2)n1	i	66.3*	.	i	i	i	293.9%*	i	i	i
CCOc1ccc(C2CC(c3cccc(Cl)c3)n3nc(N)nc3N2)cc1 (stereo not drawn)	i	i	-10.8	i	i	i	.	.	.	.
O=S(=O)(NCC1(N2CCOCC2)CCCCC1)c1ccc(Cl)cc1C(F)(F)F	i	87.6*	-22.0	i	i	i	261.2%*	i	i	i
O=C(OC(C(=O)Nc1cccc(C(F)(F)F)c1)c1ccccc1)C1CCCCC1 (stereo not drawn)	i	i	-7.4	.	.	i	.	.	.	.
CCCCCN=C(N)N/N=C/c1c[nH]c2ccc(OC)cc12	i	74.8*	.	i	i	i	487.7%*	i	i	137*
CSc1nnc(C)c(/C=C/Nc2ccc(Cl)cc2)n1	i	45.3*	.	i	i	i	248.3%*	0.359*	i	73.7*
CCOc1ccccc1NS(=O)(=O)c1cn(C)c(=O)n(C)c1=O	i	i	-0.4	i	i	i	.	.	.	.
O=C1CCN(CCc2ccccc2)CCN1[C@H](COc1ccccc1)c1ccccc1	i	i	.	i	i	i	.	.	.	.
CC[C@@H](C(=O)[C@@H](C)[C@@H](O)[C@H](C)CCc1ccc(C)c(O)c1C(=O)O)[C@H]1O[C@](CC)([C@H]2CC[C@](O)(CC)[C@H](C)O2)C[C@@H]1C	i	147*	-20.4	i	i	i	909.0%*	i	i	198*
COc1ccc(NC(=O)c2sc3nc(N4CCOCC4)c4c(c3c2N)CCCC4)c(OC)c1	i	i	-5.1	i	i	i	.	.	.	.
CC1(C)CSC(=NCc2ccccc2)N1C(=O)c1cccc([N+](=O)[O-])c1	i	84*	-51.2	i	i	i	504.9%*	i	i	103*
CN(C)CCOc1ccc2c(c1)Sc1ccccc1CC2=O	i	54.8*	-31.2	i	i	i	i	i	i	i
CC1(C)C2CCC(C2)C1(C)NC(=O)CNCC1CCCCC1 (stereo not drawn)	i	i	5.5	i	i	i	.	.	.	.
CCc1ccc(NC(=O)CCc2c(C)nn(-c3ccc(N4CCCCC4)nn3)c2C)cc1	i	i	3.4	i	i	i	.	.	.	.
CCC(CC)NC(=O)C1CC(=O)N(CCc2ccc(F)cc2)C1 (stereo not drawn)	i	i	2.2	i	i	i	.	.	.	.
CC(C)OC(=O)CN1C(=O)S/C(=C/c2ccc(N3CCCCC3)o2)C1=O	i	64.5*	6.6	i	i	i	i	0.079*	i	i
COCCCNC(=O)CN1C(=O)COc2ccc(S(=O)(=O)N3CCCCCC3)cc21	i	i	-16.1	i	i	i	.	.	.	.
CC1CN(C(=O)c2ccc(Oc3ccccc3)cc2)CC(C)O1 (stereo not drawn)	i	i	-1.8	i	i	i	.	.	.	.
COc1ccc(CCNC(=O)C(=O)NCC2OCCN2S(=O)(=O)c2ccccc2)cc1OC (stereo not drawn)	i	i	-0.4	i	i	i	.	.	.	.
COc1ccc(-n2c(O)c(/C=N/NS(=O)(=O)c3ccc(C)cc3)c3ccccc3c2=O)cc1OC	i	86*	5.0	i	-6.96*	i	199.4%*	i	i	66.9*
SMILES	MrgX1 antagonist	MrgX1 agonist	Hep lipid drop	RGS4 block	RGS4 act	MrgX1 PAM	MrgX1 ag reconf	HEK293 Ca flux	HEK293 Ca counter	HEK293 Ca cntr2
COc1cccc(CNC(=O)C2CCN(S(=O)(=O)c3ccc(Br)s3)CC2)c1	i	i	-1.2	i	i	i	.	.	.	.
COCCn1c(C)cc(C(=O)COC(=O)c2ccc(Cl)c(S(N)(=O)=O)c2)c1C	i	i	.	i	i	i	.	.	.	.
COc1ccccc1CN1[C@@H](CC(=O)O)c2cc(F)ccc2S1(=O)=O	i	i	.	i	i	i	.	.	.	.
COc1cccc(Nc2nc3ccccc3n3nnnc23)c1	i	31.5*	3.9	i	i	i	124.8%*	i	i	i
Cc1cccc(C)c1Nc1nnc(SCC(=O)c2ccc3c(c2)NC(=O)CO3)s1	i	i	1.9	i	i	i	.	.	.	.
Cc1cccc(C(=O)NC(=S)NNC(=O)c2ccccc2Cl)c1	i	105*	-4.0	i	i	i	776.4%*	i	i	149*
COc1cc(CNC(C)C23CC4CC(CC(C4)C2)C3)cc(OC)c1OC (stereo not drawn)	i	i	4.4	i	i	i	.	.	.	.
CC(C)(C)C(=O)NC(=S)NNC(=O)c1sc2ccccc2c1Cl	i	142*	-21.9	i	i	i	917.0%*	i	i	177*
CCn1c(=O)c(C(=O)CN2CCN(S(=O)(=O)c3ccccc3)CC2)c(N)n(Cc2ccccc2)c1=O	i	27.4*	-21.8	i	i	i	187.8%*	i	i	i
CN(C(=S)Nc1ccc(F)cc1)C1(c2ccccc2Cl)CCCCC1=O (stereo not drawn)	i	i	.	i	i	i	.	.	.	.
COc1cccc(C2CCCCN(C)C2=O)c1 (stereo not drawn)	i	i	-10.5	i	i	i	.	.	.	.
CN1CCN(C(=O)CSc2nc(-c3cccs3)cc(-c3cccs3)c2C#N)CC1	i	i	.	i	i	i	.	.	.	.
